Measurements gathered from unrelated publications.
Each line is one published result; the experiments were not run side by side.

| SMILES | test system | setting | quantity | result |
| --- | --- | --- | --- | --- |
| COc1cc(C(=O)NC2CCN(C)CC2)c(F)cc1Nc1ncc(C(F)(F)F)c(Oc2cccc3c2C(=O)N(C)C3)n1 | human, plasma | oral, 25 mg, multiple doses, once daily, patients | Vd/F | 520 L |
| CO[C@H]1CC[C@H](N2C(=O)CNc3ncc(-c4ccc(C(C)(C)O)nc4)nc32)CC1 | human, plasma | oral, 45 mg, patients | Vd/F | 186 L |
| Cc1cc(Nc2cc(N3CCN(C)CC3)nc(/C=C/c3ccccc3)n2)n[nH]1 | human, plasma | oral, 200 mg/m², multiple doses, patients | Vd/F | 907 L |
| C=CC(=O)N1CC2CC(n3nc(-c4ccc(C(=O)Nc5ccccn5)cc4)c4c(N)ncnc43)CC2C1 (centres unmarked) | SCID mouse, plasma | oral, 1 mg/kg | Cmax | 61.8 ng/mL |
| CC(C)(C)c1ccc(O)c(CN(Cc2cc(C(C)(C)C)ccc2O)C2CCC(NC(N)=O)CC2)c1 (centres unmarked) | male C57BL/6 mouse, brain | intraperitoneal, 10 mg/kg, single dose | Cmax | 1070 ng/g |
| CC(C)(Sc1ccncc1-c1ccc(C#N)c2ccccc12)C(=O)O | male human, plasma | oral, 5 mg, single dose, fed, healthy volunteers | Vd/F | 625 L |
| CCNCCCNC/C=C\CNCCCNCC | human, plasma | intravenous, 200 mg, patients, infusion | Vd | 0.56 L/kg |
| COc1ccc([C@@H]2CN(C(=O)[C@@H](O)CO)C[C@@]2(C)[C@@H](C)O)cc1OC1CN(c2ccc(C)cn2)C1 | human, plasma | oral, 5 mg, single dose, healthy volunteers | Vd/F | 46.4 L |
